Test [1] concerns the target T1, Phospholipase A and acyltransferase 2 (Homo sapiens, UniProt Q9NWW9).
T1 sequence (Q9NWW9 whole entry): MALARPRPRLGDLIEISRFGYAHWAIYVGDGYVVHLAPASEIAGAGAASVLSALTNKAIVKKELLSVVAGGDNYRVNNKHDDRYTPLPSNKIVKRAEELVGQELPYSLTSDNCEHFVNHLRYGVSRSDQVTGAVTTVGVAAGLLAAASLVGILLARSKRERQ
Kind of test: Inhibition of full-length C-terminal FLAG-tagged human PLAAT2 expressed in HEK293T cell lysate preincubated for 30 mins followed by MB064 addition and measured after 20 mins by SDS-PAGE based ABPP analysis. In kind it is cell-free, HEK-293T. The procedure, abridged:
(§1)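 Dose–response competitive ABPP on cytosol only, from HEK293T overexpressing FLAG-tagged PLAAT. Inhibitor 30 min rt, then MB064 20 min rt. PLAAT2 0.25 μg/μL with 250 nM probe; PLAAT3 0.5 μg/μL with 250 nM; PLAAT4 and PLAAT5 1 μg/μL with 500 nM. Fluorescence normalized to Coomassie. IC50 from curves, reported as pIC50 ± SEM, n = 3.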

Test [2] addresses T2, Phospholipase A and acyltransferase 3 (Homo sapiens, UniProt P53816).
T2 sequence (P53816 whole entry): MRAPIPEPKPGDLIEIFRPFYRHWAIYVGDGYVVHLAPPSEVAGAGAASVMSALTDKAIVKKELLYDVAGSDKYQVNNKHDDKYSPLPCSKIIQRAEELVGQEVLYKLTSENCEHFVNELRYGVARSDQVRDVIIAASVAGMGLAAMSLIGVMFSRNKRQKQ
In words: Inhibition of full-length C-terminal FLAG-tagged human PLAAT3 expressed in HEK293T cell lysate preincubated for 30 mins followed by MB064 addition and measured after 20 mins by SDS-PAGE based ABPP analysis. In kind it is cell-free, HEK-293T. The procedure, abridged: as §1

In test [3] the target is T3, Phospholipase A and acyltransferase 4 (Homo sapiens, UniProt Q9UL19).
T3 sequence (Q9UL19 whole entry): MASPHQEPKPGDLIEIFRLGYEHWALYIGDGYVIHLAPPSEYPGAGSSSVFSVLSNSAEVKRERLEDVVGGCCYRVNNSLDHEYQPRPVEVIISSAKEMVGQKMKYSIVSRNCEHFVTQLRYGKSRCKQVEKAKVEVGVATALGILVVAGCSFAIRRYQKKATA
Kind of test: Inhibition of full-length C-terminal FLAG-tagged human PLAAT4 expressed in HEK293T cell lysate preincubated for 30 mins followed by MB064 addition and measured after 20 mins by SDS-PAGE based ABPP analysis. In kind it is cell-free, HEK-293T. The method in brief:
as §1

The target of test [4] is Cannabinoid receptor 2 (Homo sapiens) (UniProt P34972). In words: Displacement of [3H]CP55940 from human CB2 receptor expressed in CHOK1 cell membranes at 10 uM by liquid scintillation spectrometry analysis. The settings on record: CHO-K1. The procedure, abridged: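 [3H]CP55940 displacement at human CB1 or CB2 receptors, single test concentration 10 μM. Result expressed as % radioligand displacement ± SD (N = 2, n = 2).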
A general note: In a radioligand displacement assay an active substance lowers the binding of a labelled ligand.

Test [5] addresses N-acyl-phosphatidylethanolamine-hydrolyzing phospholipase D (Homo sapiens) (UniProt Q6IQ20). In words: Inhibition of full length human NAPE-PLD expressed in HEK293T cells assessed as enzyme remaining activity at 10 uM using PED6 as substrate preincubated for 30 mins followed by substrate addition and measured for 1 hr at 2 mins relative to control. The format is cell-based. The settings on record: HEK-293T.

Test [6] addresses T4, Phospholipase A and acyltransferase 2 (Homo sapiens) (UniProt Q9NWW9).
T4 sequence (whole entry): T1 sequence (Q9NWW9 whole entry)
In words: Inhibition of full-length C-terminal FLAG-tagged human PLAAT2 expressed in human U2OS cells assessed as reduction in absolute N-palmitoylethanolamine level at 10 uM incubated for 4 hrs by LC-MS/MS analysis. In kind it is cell-based. The procedure, abridged: (§2)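 U2OS cells transfected with PLAAT2, PLAAT5 or empty vector (PEI, 1:5 plasmid/PEI). At 24 h, switched to serum-free medium with 10 μM compound (0.1% DMSO) or DMSO for 4 h at 37 °C. Pellets extracted with MTBE against deuterated internal standards. NAEs, 2-AG and free fatty acids quantified by LC–MS/MS, normalized to live cell count. Four biological replicates; one-way ANOVA.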

Test [7] deals with T4, Phospholipase A and acyltransferase 2 (Homo sapiens). In words: Inhibition of full-length C-terminal FLAG-tagged human PLAAT2 expressed in human U2OS cells assessed as reduction in absolute N-oleoylethanolamine level at 10 uM incubated for 4 hrs by LC-MS/MS analysis. In kind it is cell-based. The method in brief:
as §2

The target in test [8] is T5, Phospholipase A and acyltransferase 5 (Homo sapiens) (UniProt Q96KN8).
T5 sequence (whole entry): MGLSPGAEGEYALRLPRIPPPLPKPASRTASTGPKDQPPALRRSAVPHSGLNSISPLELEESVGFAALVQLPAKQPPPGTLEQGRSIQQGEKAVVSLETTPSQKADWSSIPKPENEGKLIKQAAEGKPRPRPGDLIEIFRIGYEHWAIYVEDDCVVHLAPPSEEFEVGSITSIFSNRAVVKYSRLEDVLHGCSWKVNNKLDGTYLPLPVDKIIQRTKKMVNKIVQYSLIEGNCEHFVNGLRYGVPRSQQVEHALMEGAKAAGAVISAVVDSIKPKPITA
In words: Inhibition of full-length C-terminal FLAG-tagged human PLAAT5 expressed in human U2OS cells assessed as reduction in absolute N-linoleoylethanolamine level at 10 uM incubated for 4 hrs by LC-MS/MS analysis. The format is cell-based. The procedure, abridged: as §2

Test [9] addresses T4, Phospholipase A and acyltransferase 2 (Homo sapiens). Kind of test: Inhibition of full-length C-terminal FLAG-tagged human PLAAT2 expressed in human U2OS cells assessed as reduction in absolute N-docosahexaenoylethanolamine level at 10 uM incubated for 4 hrs by LC-MS/MS analysis. In kind it is cell-based. The method in brief: as §2
Test [10] concerns U2OS. In words: Downregulation of N-stearoylethanolamine level in human U2OS cells at 10 uM after 4 hrs by LC-MS/MS analysis. In kind it is functional, cell-based. The procedure, abridged:
as §2

Test [11] concerns U2OS. Kind of test: Downregulation of N-oleoylethanolamine level in human U2OS cells at 10 uM after 4 hrs by LC-MS/MS analysis. The format is functional, cell-based. The procedure, abridged:
as §2

Test [12] concerns U2OS. In words: Downregulation of N-eicosapentaenoylethanolamine level in human U2OS cells at 10 uM after 4 hrs by LC-MS/MS analysis. In kind it is functional, cell-based. The procedure, abridged: as §2
For test [13], the system named is U2OS. In words: Inhibition of serine hydrolase in human U2OS cytosolic fraction at 10 uM preincubated for 30 mins followed by FP-TAMRA addition and measured after 15 mins by SDS-PAGE based competitive ABPP analysis. The method in brief: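 U2OS cytosol or membrane lysate at 2.5 μg/μL, pretreated with inhibitor or DMSO vehicle for 30 min at rt. Probe then added for 15 min at rt: MB064 at 2 μM or FP-TAMRA at 500 nM. Samples denatured in Laemmli buffer and resolved by SDS-PAGE. In-gel fluorescence scanned at Cy3/Cy5 settings and normalized to Coomassie staining.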

The target of test [14] is Cytosolic phospholipase A2 beta (Homo sapiens) (UniProt P0C869). In words: Inhibition of human PLA2G4B expressed in HEK293T cell lysates at 10 uM preincubated for 30 mins followed by FP-TAMRA addition and measured after 20 mins by SDS-PAGE based competitive ABPP analysis. The format is cell-free. The settings on record: HEK-293T. The procedure, abridged: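 hPLA2G4B, C or D-overexpressing membrane lysate (1 μg/μL) preincubated with inhibitor for 30 min at rt. FP-TAMRA 500 nM added for 20 min at rt. In-gel fluorescence after SDS-PAGE, normalized to Coomassie.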

In general, IC50 refers to the concentration that gives 50% inhibition. Lower therefore signals greater potency.

Active and inactive are the calls of the source. The rule behind the calls is not given here.

Sequence of Cytosolic phospholipase A2 beta (Homo sapiens) (P0C869 whole entry): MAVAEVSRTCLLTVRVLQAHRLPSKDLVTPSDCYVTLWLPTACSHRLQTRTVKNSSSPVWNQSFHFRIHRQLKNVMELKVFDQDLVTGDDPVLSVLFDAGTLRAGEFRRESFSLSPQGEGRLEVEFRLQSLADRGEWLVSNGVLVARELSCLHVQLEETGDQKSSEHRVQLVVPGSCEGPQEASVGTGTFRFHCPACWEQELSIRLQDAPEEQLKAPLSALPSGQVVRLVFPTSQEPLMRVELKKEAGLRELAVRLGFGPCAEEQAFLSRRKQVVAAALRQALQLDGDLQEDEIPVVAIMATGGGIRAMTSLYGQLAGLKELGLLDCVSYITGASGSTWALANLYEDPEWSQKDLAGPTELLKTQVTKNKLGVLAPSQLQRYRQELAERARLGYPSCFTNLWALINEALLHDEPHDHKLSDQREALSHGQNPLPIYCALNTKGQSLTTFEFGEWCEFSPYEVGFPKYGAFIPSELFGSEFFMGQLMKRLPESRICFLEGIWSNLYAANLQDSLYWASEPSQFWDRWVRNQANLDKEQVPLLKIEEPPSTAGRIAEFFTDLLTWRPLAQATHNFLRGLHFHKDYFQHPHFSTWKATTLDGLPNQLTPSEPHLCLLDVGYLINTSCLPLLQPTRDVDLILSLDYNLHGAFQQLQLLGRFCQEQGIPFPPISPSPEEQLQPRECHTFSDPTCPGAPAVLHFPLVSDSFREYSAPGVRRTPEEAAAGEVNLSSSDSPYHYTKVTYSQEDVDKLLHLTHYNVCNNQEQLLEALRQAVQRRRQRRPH
Sequence of Cannabinoid receptor 2 (Homo sapiens) (P34972 whole entry): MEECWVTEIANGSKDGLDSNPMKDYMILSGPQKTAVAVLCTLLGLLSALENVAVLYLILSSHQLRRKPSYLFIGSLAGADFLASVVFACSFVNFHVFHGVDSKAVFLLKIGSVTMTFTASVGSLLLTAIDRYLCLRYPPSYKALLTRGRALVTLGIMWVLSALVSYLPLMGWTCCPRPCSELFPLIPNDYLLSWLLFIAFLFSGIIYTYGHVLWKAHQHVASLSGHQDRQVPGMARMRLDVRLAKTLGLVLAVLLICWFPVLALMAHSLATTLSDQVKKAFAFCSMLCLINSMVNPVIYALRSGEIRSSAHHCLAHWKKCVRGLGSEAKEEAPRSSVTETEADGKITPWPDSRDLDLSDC
Sequence of N-acyl-phosphatidylethanolamine-hydrolyzing phospholipase D (Homo sapiens) (Q6IQ20 whole entry, looked up): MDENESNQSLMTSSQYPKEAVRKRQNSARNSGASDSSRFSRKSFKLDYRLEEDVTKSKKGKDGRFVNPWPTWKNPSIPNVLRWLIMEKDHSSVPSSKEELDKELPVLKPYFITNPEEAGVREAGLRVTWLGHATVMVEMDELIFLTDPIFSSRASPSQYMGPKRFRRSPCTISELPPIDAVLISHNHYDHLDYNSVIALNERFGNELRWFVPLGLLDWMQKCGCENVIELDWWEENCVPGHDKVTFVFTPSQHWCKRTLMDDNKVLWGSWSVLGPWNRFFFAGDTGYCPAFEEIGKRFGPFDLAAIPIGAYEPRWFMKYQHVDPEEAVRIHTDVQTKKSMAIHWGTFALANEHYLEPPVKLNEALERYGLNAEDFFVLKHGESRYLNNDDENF

On to `O=C(CCCc1ccccc1)C(=O)NCCc1ccc(Oc2ccccc2)cc1`, for which the IC50 in [1] was 50.1 nM; in [2], 251 nM; in [3] it was 50.1 nM. Besides, the figures for the Activity in test [4] and in [5] were 32% and 92%, respectively. The inhibition result in [6], in [7], in test [8] and in test [9] was “Active” throughout. In addition, the inhibition result in [10], in test [11], in test [12], in [13] and in test [14] was “inactive” throughout.
